Measured values published in paper PMC4846294 (Bioorganic & medicinal chemistry, 2016).
Entries after “also recorded” stand apart in the source; their conditions may differ. Like-named read-outs stand apart in the source and are kept apart here. One block for each compound: values may come before it.

How the values were obtained:
[1] = target: T1, LAP (from porcine kidney microsomes) (Sus scrofa, UniProt P15145); experiment: In vitro LAP cleavage assay; assay type: in vitro ADME; details: for Specific Activity of LAP: rate study; for Specific Activity of LAP / % Cleavage by LAP: pH 7.2, 37 °C; for % Cleavage by LAP: area ratio of parent drug and prodrug (HPLC); for Cleavage rate relative to corresponding serinamide analogue: glycinamide versus serinamide prodrug of the same isomer; for Cleavage with a large amount of LAP (in words): 1.5 units of LAP
T1 sequence (P15145 1-963): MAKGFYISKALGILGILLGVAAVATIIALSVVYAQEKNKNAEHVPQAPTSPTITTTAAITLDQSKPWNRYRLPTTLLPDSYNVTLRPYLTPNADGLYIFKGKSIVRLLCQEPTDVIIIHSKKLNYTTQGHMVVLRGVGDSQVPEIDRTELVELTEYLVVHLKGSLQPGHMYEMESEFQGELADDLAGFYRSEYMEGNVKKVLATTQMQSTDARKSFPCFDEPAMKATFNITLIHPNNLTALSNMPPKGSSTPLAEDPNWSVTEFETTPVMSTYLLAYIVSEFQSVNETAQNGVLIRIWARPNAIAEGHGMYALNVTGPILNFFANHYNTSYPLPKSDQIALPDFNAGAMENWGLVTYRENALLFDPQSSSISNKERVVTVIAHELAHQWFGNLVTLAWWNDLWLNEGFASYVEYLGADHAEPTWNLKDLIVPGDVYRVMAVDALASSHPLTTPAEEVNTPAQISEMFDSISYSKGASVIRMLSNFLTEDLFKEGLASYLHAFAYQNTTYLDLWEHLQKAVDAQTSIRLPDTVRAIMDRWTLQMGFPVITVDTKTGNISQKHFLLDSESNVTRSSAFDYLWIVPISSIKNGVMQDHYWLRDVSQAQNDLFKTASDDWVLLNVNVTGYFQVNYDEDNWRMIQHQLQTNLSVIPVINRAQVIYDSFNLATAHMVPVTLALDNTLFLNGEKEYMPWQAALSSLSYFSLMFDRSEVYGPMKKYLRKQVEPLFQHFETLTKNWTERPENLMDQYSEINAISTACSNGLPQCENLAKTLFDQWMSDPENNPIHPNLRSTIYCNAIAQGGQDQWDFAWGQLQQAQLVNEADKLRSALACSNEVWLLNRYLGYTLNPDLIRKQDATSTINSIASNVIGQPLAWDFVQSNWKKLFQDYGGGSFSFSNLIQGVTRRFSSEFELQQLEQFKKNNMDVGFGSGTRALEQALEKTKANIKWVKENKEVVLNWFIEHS

[2] = system: MDA-MB-231-luc human breast tumor; experiment: In vivo dynamic bioluminescence imaging; set-up: species or system SCID mice; details: for BLI signal compared with baseline (significance): 4 h and 24 h
[3] = system: human cancer cell lines [SK-OV-3 (ovarian), NCI-H460 (lung), and DU-145 (prostate)]; experiment: SRB cytotoxicity, stated across all three cell lines; assay type: cell-based; details: for GI50 values described in words: parent drugs, three cell lines
[4] = system: HUVECs; experiment: In vitro HUVEC tubule disruption assay; assay type: cell-based, human; details: for Disruption of capillary-like network of tubules (HUVECs): concentration of 0.1 μM; for Disruption of HUVEC tubular network on matrigel: concentration of 1.0 μM
Method in brief: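 HUVECs (124,000 cells in M200 growth factors) plated on Matrigel (9.5 mg/mL) that had been pre-set 60 min at 37 °C; cells incubated 16 h at 37 °C to form tubule network. Test compound then added at 0.01, 0.1 or 1.0 μM. Network photographed, 9 fields/well, 40x objective.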

[5] = system: HUVECs; details: cited from earlier work
[6] = system: NCI-H460 (lung); experiment: SRB cytotoxicity assay, NCI-H460; assay type: cell-based, human; details: read-out: GI50 SRB Assay NCI-H460; 48 h treatment; average of n ≥ 3
[7] = system: DU-145 (prostate); experiment: SRB cytotoxicity assay, DU-145; assay type: cell-based, human; details: read-out: GI50 SRB Assay DU-145; 48 h treatment; average of n ≥ 3
[8] = system: SK-OV-3 (ovarian); experiment: SRB cytotoxicity assay, SK-OV-3; assay type: cell-based, human; details: read-out: GI50 SRB Assay SK-OV-3; 48 h treatment; average of n ≥ 3
[9] = system: tubulin; experiment: Colchicine binding assay; details: inhibitor 5 μM; 1.0 μM tubulin, 5.0 μM [3H]colchicine

Compound: COc1ccc(/C=C/c2cc(OC)c(OC)c(OC)c2)c(NC(=O)C(N)CO)c1.Cl (stereo in doubt) [Compound 17, (S,E)-2-amino-3-hydroxy-N-(5-methoxy-2-(3,4,5-trimethoxystyryl)phenyl)propanamide hydrochloride]
Cleavage by LAP (in words) [1]: effectively cleaved

Compound: COc1ccc(/C=C\c2cc(OC)c(OC)c(OC)c2)cc1NC(=O)[C@@H](N)CO.Cl [AVE8062, reference compound]
Cleavage by LAP (in words) [1]: effectively cleaved

Compound: COc1ccc(/C=C\c2cc(OC)c(OC)c(OC)c2)cc1OP(=O)(O)O [CA4P, combretastatin A-4 phosphate, reference compound]
BLI signal compared with baseline (significance) ([2]; CA4P 120 mg/kg ip): significantly less signal
BLI signal versus saline control (significance) ([2]; CA4P 120 mg/kg ip, p<0.05): significantly different from saline

Compound: COc1ccc(/C=C\c2cc(OC)c(OC)c(OC)c2)c(N)c1 [Compound 7, (Z)-2-(2′-amino-4′-methoxyphenyl)-1-(3,4,5-trimethoxyphenyl)ethene]
GI50 values described in words [3]: highly potent

Compound: COc1ccc(/C=C\c2cc(OC)c(OC)c(OC)c2)c(N)c1N [Compound 8, (Z)-2-(2′,3′-Diamino-4′-methoxyphenyl)-1-(3,4,5-trimethoxyphenyl)ethene]
GI50 values described in words [3]: highly potent
Disruption of capillary-like network of tubules (HUVECs) [4]: significant disruption
Disruption of HUVEC tubular network on matrigel [4]: extensive disruption

Compound: COc1ccc(/C=C\c2cc(OC)c(OC)c(OC)c2)c(N)c1N.Cl [Compound 10, (Z)-2-(2′,3′-Diamine hydrochloride-4′-methoxyphenyl)-1-(3,4,5-trimethoxyphenyl)ethene]
Reduction in light emission (BLI) relative to baseline ([2]; 80 mg/kg ip, 2 h post treatment, 17 min time-point): approximately 95%
Reduction in bioluminescence compared to saline control ([2]; 80 mg/kg, 2 h post treatment): greater than 95%
Disruption of capillary-like network of tubules (HUVECs) [4]: significant disruption
Disruption of HUVEC tubular network on matrigel [4]: extensive disruption

Compound: COc1ccc(/C=C\c2cc(OC)c(OC)c(OC)c2)c(NC(=O)[C@@H](N)CO)c1.Cl [Compound 15, (S,Z)-2-amino-3-hydroxy-N-(5-methoxy-2-(3,4,5-trimethoxystyryl)phenyl)propanamide hydrochloride]
Cytotoxicity against selected human cancer cell lines (in words) [3]: significant cytotoxicity
Cleavage by LAP (in words) [1]: effectively cleaved
Specific Activity of LAP [1]: 1.2 μM/min/enzyme unit

% Cleavage by LAP [1]: 100%
Cleavage rate relative to corresponding serinamide analogue [1]: 150 times
Specific Activity of LAP [1]: 180 μM/min/enzyme unit
Compound: COc1ccc(/C=C\c2cc(OC)c(OC)c(OC)c2)c(NC(=O)CN)c1.Cl [Compound 16, (Z)-2-amino-N-(5-methoxy-2-(3,4,5-trimethoxystyryl)phenyl)acetamide hydrochloride]
Cytotoxicity against selected human cancer cell lines (in words) [3]: significant cytotoxicity
Cleavage by LAP (in words) [1]: quantitative cleavage; also recorded: quantitatively cleaved

% Cleavage by LAP [1]: 100%
Cleavage rate relative to corresponding serinamide analogue [1]: more than 100 times
Compound: COc1ccc(/C=C/c2cc(OC)c(OC)c(OC)c2)c(NC(=O)CN)c1.Cl [Compound 18, (E)-2-amino-N-(5-methoxy-2-(3,4,5-trimethoxystyryl)phenyl)acetamide hydrochloride]
Cytotoxicity against selected human cancer cell lines (in words) [3]: more cytotoxic than the corresponding serinamide AAPC 17
Cleavage by LAP (in words) [1]: quantitative cleavage; also recorded: quantitatively cleaved

Compound: COc1ccc(/C=C\c2cc(OC)c(OC)c(OC)c2)c(NC(=O)[C@@H](N)CO)c1NC(=O)[C@@H](N)CO [Compound 22, (2S, 2'S)-N, N’-(3-methoxy-6-((Z)-3,4,5-trimethoxystyryl)-1,2-phenylene)bis(2-amino-3-hydroxypropanamide)]
Cleavage by LAP (in words) [1]: resistant to LAP mediated cleavage
Cleavage with a large amount of LAP (in words) [1]: did not result in any observable cleavage

Compound: COc1ccc(/C=C\c2cc(OC)c(OC)c(OC)c2)c(NC(=O)[C@@H](N)CO)c1NC(=O)[C@@H](N)CO.Cl.Cl [Compound 23, (2S, 2'S)-N, N’-(3-methoxy-6-((Z)-3,4,5-trimethoxystyryl)-1,2-phenylene)bis(2-amino-3-hydroxypropanamide) dihydrochloride]
Cleavage by LAP (in words) [1]: resistant to LAP mediated cleavage
Cleavage with a large amount of LAP (in words) [1]: did not result in any observable cleavage

Compound: COc1ccc(/C=C\c2cc(OC)c(OC)c(OC)c2)c(NC(=O)CN)c1NC(=O)CN.Cl.Cl [Compound 24, (Z)-N,N'-(3-methoxy-6-(3,4,5-trimethoxystyryl)-1,2-phenylene)bis(2-aminoacetamide)]
Cleavage by LAP (in words) [1]: resistant to LAP mediated cleavage
Disappearance of the prodrug on LAP treatment ([1]; LAP 0.12 units, by 25 h): greater than 95%
% Cleavage by LAP [1]: <10-90%

Compound: COc1ccc2c(c1N)CCCC=C2c1cc(OC)c(OC)c(OC)c1 [Compound 33, 1-Amino-2-methoxy-5-(3’,4’,5’-trimethoxyphenyl)-benzosuber-5-ene]
GI50 values described in words [3]: highly potent
HUVEC tubule disruption and cell rounding effect ([5]; 0.1 μM): significant tubule disruption and cell rounding effect
HUVEC tubule disruption and cell rounding effect ([5]; 1 μM): greatly enhanced
HUVEC tube disruption and cell rounding capability [5]: robust tubule disruption

% Cleavage by LAP [1]: < 10%
Compound: COc1ccc2c(c1NC(=O)[C@@H](N)CO)CCC=C2c1cc(OC)c(OC)c(OC)c1.Cl [Compound 38, (S)-2-Amino-3-hydroxy-N-(2-methoxy-5-(3,4,5-trimethoxyphenyl)-7,8-dihydronaphthalen-1-yl)propanamide hydrochloride]

Compound: COc1ccc2c(c1NC(=O)[C@@H](N)CO)CCCC=C2c1cc(OC)c(OC)c(OC)c1.Cl [Compound 39, (S)-2-Amino-3-hydroxy-N-(3-methoxy-9-(3,4,5-trimethoxyphenyl)-6,7-dihydro-5H-benzo[7]annulen-4-yl)propanamide hydrochloride]
GI50 [6]: 53800 ± 864 nM
GI50 [7]: 69400 ± 31300 nM
% Cleavage by LAP [1]: < 10%

Compound: COc1ccc2c(c1NC(=O)CN)CCC=C2c1cc(OC)c(OC)c(OC)c1.Cl [Compound 44, 2-Amino-N-(2-methoxy-5-(3,4,5-trimethoxyphenyl)-7,8-dihydronaphthalen-1-yl)acetamide hydrochloride]
BLI signal versus saline control (significance) ([2]; 5 mg/kg ip, 4 h time point): not significantly different from saline control
BLI signal versus saline control (significance) ([2]; 15 mg/kg ip, p<0.05): significantly different from saline
BLI signal compared with baseline (significance) ([2]; 10 or 15 mg/kg ip): significantly less signal
% Cleavage by LAP [1]: 100%
Specific Activity of LAP [1]: 15.5 μM/min/enzyme unit

Compound: COc1ccc2c(c1NC(=O)CN)CCCC=C2c1cc(OC)c(OC)c(OC)c1.Cl [Compound 45, 2-Amino-N-(3-methoxy-9-(3,4,5-trimethoxyphenyl)-6,7-dihydro-5H-benzo[7]annulen-4-yl)acetamide hydrochloride]
% Cleavage by LAP [1]: 100%

Compound: (Z)-2-(2'-Methoxy-4'-aminophenyl)-1-(3,4,5-trimethoxyphenyl)ethene hydrochloride [Compound 9]
GI50 [6]: 26.3 ± 16.1 nM
GI50 [7]: 28.5 ± 23.2 nM
GI50 [8]: 7.35 ± 3.5 nM
Inhibition of Colchicine Binding (% Inhibition±SD) [9]: 75±0.90%
